Each block holds one molecule with its values, some of them ahead of it.
Assays:
[1] = molecular target: T1, 17-beta-hydroxysteroid dehydrogenase type 1 (Homo sapiens) (UniProt P14061); assay: Tested by protection experiments to demonstrate the inactivation of estradiol dehydrogenase and the kinetic parameter Kapp was reported at a concentration of 20 uM
T1 sequence (whole entry): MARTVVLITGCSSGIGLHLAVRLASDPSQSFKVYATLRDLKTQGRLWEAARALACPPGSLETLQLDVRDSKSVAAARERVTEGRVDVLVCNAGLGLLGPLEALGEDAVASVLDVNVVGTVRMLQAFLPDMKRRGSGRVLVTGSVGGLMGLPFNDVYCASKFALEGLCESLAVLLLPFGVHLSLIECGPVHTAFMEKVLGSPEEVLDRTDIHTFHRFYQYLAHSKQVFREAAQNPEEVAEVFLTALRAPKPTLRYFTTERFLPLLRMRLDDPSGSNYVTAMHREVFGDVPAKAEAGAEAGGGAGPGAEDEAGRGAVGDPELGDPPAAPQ
How it was run: (§1)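 Inactivation of estradiol dehydrogenase with inhibitor at 20 μM, either alone or with a protecting ligand: 17β-estradiol or 17α-estradiol at 32 μM, or cofactors at 150 μM. Apparent inactivation rate constant (kapp, min⁻¹) was taken from least-squares fits of the time courses (r ≥ 0.992).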

[2] = The limiting half life time was reported
How it was run: (§2)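 Time-dependent inactivation of estradiol dehydrogenase was run at several inhibitor concentrations without NAD⁺, in 1 M carbonate buffer (pH 9.2) with glycerol omitted. Points are the mean of three experiments (two at 80 μM). Pseudo-first-order inactivation kinetics gave Ki and limiting t1/2.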

[3] = molecular target: T2, 17-beta-hydroxysteroid dehydrogenase type 1 (Homo sapiens, UniProt P14061); assay: Tested for time-dependent inactivation of the enzyme that followed pseudo- first- order kinetics in the absence of NAD+ and the Ki values were reported; how it was run: as §2
T2 sequence (P14061 whole entry): T1 sequence (whole entry)

[4] = molecular target: T1, 17-beta-hydroxysteroid dehydrogenase type 1 (Homo sapiens); assay: Tested by protection experiments to demonstrate the inactivation of estradiol dehydrogenase and the kinetic parameter Kapp was reported at a concentration of 150 uM; how it was run: as §1
[5] = molecular target: T2, 17-beta-hydroxysteroid dehydrogenase type 1; assay: Tested by protection experiments to demonstrate the inactivation of estradiol dehydrogenase and the kinetic parameter Ki app was reported at a concentration of 20 uM; conditions: read-out: Ki app; how it was run: as §1
[6] = substrate: C#CC(O)[C@@]1(C)CCC2c3ccc(O)cc3CCC2C1

Molecule: C[C@]12CC[C@@H]3c4ccc(O)cc4CC[C@H]3[C@@H]1CC[C@@H]2O
K app [1]: 0.013 min⁻¹

Molecule: C[C@]12CC[C@@H]3c4ccc(O)cc4CC[C@H]3[C@@H]1CC[C@@H]2O.NC(=O)C1=CN([C@@H]2O[C@H](COP(=O)(O)OP(=O)(O)OC[C@H]3O[C@@H](n4cnc5c(N)ncnc54)[C@H](O)[C@@H]3O)[C@@H](O)[C@H]2O)C=CC1
K app [1]: 0.013 min⁻¹

Molecule: C[C@]12CC[C@@H]3c4ccc(O)cc4CC[C@H]3[C@@H]1CC[C@H]2O
K app [1]: 0.01 min⁻¹

Molecule: C[C@]1(C(O)C#CC(F)(F)F)CCC2c3ccc(O)cc3CCC2C1 (stereo not given in full)
K app [1]: 0.026 min⁻¹ | half-life [2]: 7 min | Ki [3]: 59 µM | K app [4]: 0.014 min⁻¹

B1: 17-beta-hydroxysteroid dehydrogenase type 1 (Homo sapiens), P14061 (protein)
chain: T1 sequence (whole entry)
Km [6]: 79 µM

The remaining lines, values ahead:

K app [1]: 0.025 min⁻¹
Molecule: NC(=O)C1=CN(C2OC(COP(=O)(O)OP(=O)(O)OC[C@H]3O[C@@H](n4cnc5c(N)ncnc54)[C@H](O)[C@@H]3O)[C@H](O)[C@@H]2O)C=CC1 (stereo not given in full)

K app [1]: 0.013 min⁻¹
Molecule: NC(=O)c1ccc[n+]([C@@H]2O[C@H](COP(=O)([O-])OP(=O)(O)OC[C@H]3O[C@@H](n4cnc5c(N)ncnc54)[C@H](O)[C@@H]3O)[C@@H](O)[C@H]2O)c1

K app [1]: 0.021 min⁻¹ | half-life [2]: 8 min | Ki [3]: 65 µM | K app [4]: 0.011 min⁻¹
Molecule: C[C@@]1(C(O)C#CC(F)(F)F)CCC2c3ccc(O)cc3CCC2C1 (single isomer, unassigned)

Ki [5]: 2.8 µM
Molecule: C#CC(=O)[C@@]1(C)CCC2c3ccc(O)cc3CCC2C1 (stereo not given in full)

Source: ChEMBL document CHEMBL1125169, “Trifluoromethylacetylenic alcohols as affinity labels: inactivation of estradiol dehydrogenase by a trifluoromethylacetylenic secostradiol” (J Med Chem, 1990)
